Values belong to the compound of their own block, whether it stands above or below them. Active and inactive are the calls of the source. No cut-off for these calls is given here.
How the values were obtained:
[1] = biological target: Probable ATP-dependent RNA helicase DDX5 (Homo sapiens) (UniProt P17844); assay: Binding affinity to DDX5 in human NCI-H23 cells at 1 uM by mass spectrometry based pull down assay; format: cell-based
[2] = biological target: Thioredoxin reductase 1, cytoplasmic (Homo sapiens) (UniProt Q16881); assay: Binding affinity to TXNRD1 in human NCI-H23 cells at 1 uM by mass spectrometry based pull down assay; format: cell-based
[3] = biological target: Vasodilator-stimulated phosphoprotein (Homo sapiens) (UniProt P50552); assay: Binding affinity to VASP in human NCI-H23 cells at 1 uM by mass spectrometry based pull down assay; format: cell-based
[4] = biological target: 5'-nucleotidase domain-containing protein 1 (Homo sapiens) (UniProt Q5TFE4); assay: Binding affinity to NT5DC1 in human NCI-H358 cells at 1 uM by mass spectrometry based pull down assay; format: cell-based
[5] = biological target: Neuroblast differentiation-associated protein AHNAK (Homo sapiens) (UniProt Q09666); assay: Binding affinity to AHNAK in human NCI-H23 cells at 1 uM by mass spectrometry based pull down assay; format: cell-based
Outline: (§1)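 NCI-H23 or NCI-H358 cells were grown and lysed. Lysates were incubated overnight at 4 °C with 1 μM biotinylated covalent probe or DMSO, then pulled down on streptavidin beads. Proteins were run on polyacrylamide gels and stained with Coomassie. Bands were excised, digested and identified by mass spectrometry.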

[6] = biological target: Proto-oncogene tyrosine-protein kinase Src (Homo sapiens) (UniProt P12931); assay: Binding affinity to SRC in human NCI-H23 cells at 1 uM by mass spectrometry based pull down assay; format: cell-based
[7] = biological target: ADP-ribosylation factor-like protein 8B (Homo sapiens) (UniProt Q9NVJ2); assay: Binding affinity to ARL8B in human NCI-H358 cells at 1 uM by mass spectrometry based pull down assay; format: cell-based
ADP-ribosylation factor-like protein 8B (Homo sapiens), sequence (Q9NVJ2 whole entry): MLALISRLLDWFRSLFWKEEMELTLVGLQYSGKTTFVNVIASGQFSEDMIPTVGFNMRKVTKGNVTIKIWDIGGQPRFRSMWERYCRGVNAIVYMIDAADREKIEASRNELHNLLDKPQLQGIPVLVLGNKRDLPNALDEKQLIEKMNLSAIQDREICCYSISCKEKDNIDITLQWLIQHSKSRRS

[8] = biological target: 14-3-3 protein epsilon (Homo sapiens) (UniProt P62258); assay: Binding affinity to YWHAE in human NCI-H23 cells at 1 uM by mass spectrometry based pull down assay; format: cell-based
14-3-3 protein epsilon (Homo sapiens), sequence (P62258 whole entry): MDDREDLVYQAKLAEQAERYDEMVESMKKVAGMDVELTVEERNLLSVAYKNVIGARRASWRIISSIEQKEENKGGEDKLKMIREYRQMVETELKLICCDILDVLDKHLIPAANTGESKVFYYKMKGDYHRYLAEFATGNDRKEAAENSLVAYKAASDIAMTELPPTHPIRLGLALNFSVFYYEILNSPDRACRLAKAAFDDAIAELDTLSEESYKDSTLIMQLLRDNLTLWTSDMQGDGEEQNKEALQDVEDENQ

[9] = biological target: Phosphatidylinositol 3-kinase catalytic subunit type 3 (Homo sapiens) (UniProt Q8NEB9); assay: Binding affinity to PIK3C3 in human NCI-H358 cells at 1 uM by mass spectrometry based pull down assay; format: cell-based
[10] = biological target: Nucleoside diphosphate kinase A/B (Homo sapiens) (UniProt P15531+P22392); assay: Binding affinity to NME1-NME2 in human NCI-H23 cells at 1 uM by mass spectrometry based pull down assay; format: cell-based
Nucleoside diphosphate kinase A/B (Homo sapiens), sequence (P15531 whole entry, looked up): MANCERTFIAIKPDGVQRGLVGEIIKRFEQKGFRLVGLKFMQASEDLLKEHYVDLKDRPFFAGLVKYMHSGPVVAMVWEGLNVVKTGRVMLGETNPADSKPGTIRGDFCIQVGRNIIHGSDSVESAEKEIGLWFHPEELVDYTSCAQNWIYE
Nucleoside diphosphate kinase A/B (Homo sapiens), sequence (P22392 whole entry, looked up): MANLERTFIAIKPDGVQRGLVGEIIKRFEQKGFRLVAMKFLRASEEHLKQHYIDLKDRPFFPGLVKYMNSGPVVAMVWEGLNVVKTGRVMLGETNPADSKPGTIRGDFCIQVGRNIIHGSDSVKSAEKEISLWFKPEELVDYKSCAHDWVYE

[11] = biological target: Dual specificity mitogen-activated protein kinase kinase 1 (Homo sapiens) (UniProt Q02750); assay: Binding affinity to MAP2K1 in human NCI-H23 cells at 1 uM by mass spectrometry based pull down assay; format: cell-based
Dual specificity mitogen-activated protein kinase kinase 1 (Homo sapiens), sequence (Q02750 whole entry): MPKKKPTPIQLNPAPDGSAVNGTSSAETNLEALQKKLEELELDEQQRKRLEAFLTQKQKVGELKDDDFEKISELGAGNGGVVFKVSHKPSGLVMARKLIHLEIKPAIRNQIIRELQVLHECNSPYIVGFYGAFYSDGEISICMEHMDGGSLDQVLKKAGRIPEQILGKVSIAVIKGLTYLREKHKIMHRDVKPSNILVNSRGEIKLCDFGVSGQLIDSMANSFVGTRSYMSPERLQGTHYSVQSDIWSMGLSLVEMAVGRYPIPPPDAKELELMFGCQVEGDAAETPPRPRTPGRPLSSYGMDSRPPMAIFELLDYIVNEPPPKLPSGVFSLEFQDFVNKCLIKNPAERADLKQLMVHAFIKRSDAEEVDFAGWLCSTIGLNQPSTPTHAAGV

[12] = biological target: Proteasome adapter and scaffold protein ECM29 (Homo sapiens) (UniProt Q5VYK3); assay: Binding affinity to KIAA0368 in human NCI-H358 cells at 1 uM by mass spectrometry based pull down assay; format: cell-based
[13] = biological target: 5'-AMP-activated protein kinase subunit gamma-1 (Homo sapiens) (UniProt P54619); assay: Binding affinity to PRKAG1 in human NCI-H358 cells at 1 uM by mass spectrometry based pull down assay; format: cell-based
5'-AMP-activated protein kinase subunit gamma-1 (Homo sapiens), sequence (P54619 whole entry): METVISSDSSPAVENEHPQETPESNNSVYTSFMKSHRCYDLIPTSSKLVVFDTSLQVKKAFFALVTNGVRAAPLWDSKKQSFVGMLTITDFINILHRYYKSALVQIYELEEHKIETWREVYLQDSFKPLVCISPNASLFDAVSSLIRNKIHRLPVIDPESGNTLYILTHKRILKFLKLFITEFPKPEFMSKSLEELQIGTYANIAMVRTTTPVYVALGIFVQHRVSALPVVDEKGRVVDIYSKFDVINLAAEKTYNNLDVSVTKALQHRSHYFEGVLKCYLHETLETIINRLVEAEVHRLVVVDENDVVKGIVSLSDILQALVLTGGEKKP

[14] = biological target: Small ribosomal subunit protein eS6 (Homo sapiens) (UniProt P62753); assay: Binding affinity to RPS6 in human NCI-H23 cells at 1 uM by mass spectrometry based pull down assay; format: cell-based
[15] = biological target: Proteasome activator complex subunit 2 (Homo sapiens) (UniProt Q9UL46); assay: Binding affinity to PSME2 in human NCI-H23 cells at 1 uM by mass spectrometry based pull down assay; format: cell-based
Proteasome activator complex subunit 2 (Homo sapiens), sequence (Q9UL46 whole entry, one chain of several): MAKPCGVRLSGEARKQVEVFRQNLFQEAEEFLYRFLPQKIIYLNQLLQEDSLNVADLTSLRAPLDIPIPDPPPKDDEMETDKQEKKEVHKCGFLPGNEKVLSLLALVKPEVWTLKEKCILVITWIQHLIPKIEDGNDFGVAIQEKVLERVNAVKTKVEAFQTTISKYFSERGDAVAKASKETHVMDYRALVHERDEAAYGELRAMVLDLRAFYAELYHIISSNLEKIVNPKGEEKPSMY

[16] = biological target: F-actin-capping protein subunit beta (Homo sapiens) (UniProt P47756); assay: Binding affinity to CAPZB in human NCI-H358 cells at 1 uM by mass spectrometry based pull down assay; format: cell-based
[17] = biological target: Importin-5 (Homo sapiens) (UniProt O00410); assay: Binding affinity to IPO5 in human NCI-H23 cells at 1 uM by mass spectrometry based pull down assay; format: cell-based
[18] = biological target: Opioid growth factor receptor (Homo sapiens) (UniProt Q9NZT2); assay: Binding affinity to OGFR in human NCI-H23 cells at 1 uM by mass spectrometry based pull down assay; format: cell-based
Opioid growth factor receptor (Homo sapiens), sequence (Q9NZT2 whole entry): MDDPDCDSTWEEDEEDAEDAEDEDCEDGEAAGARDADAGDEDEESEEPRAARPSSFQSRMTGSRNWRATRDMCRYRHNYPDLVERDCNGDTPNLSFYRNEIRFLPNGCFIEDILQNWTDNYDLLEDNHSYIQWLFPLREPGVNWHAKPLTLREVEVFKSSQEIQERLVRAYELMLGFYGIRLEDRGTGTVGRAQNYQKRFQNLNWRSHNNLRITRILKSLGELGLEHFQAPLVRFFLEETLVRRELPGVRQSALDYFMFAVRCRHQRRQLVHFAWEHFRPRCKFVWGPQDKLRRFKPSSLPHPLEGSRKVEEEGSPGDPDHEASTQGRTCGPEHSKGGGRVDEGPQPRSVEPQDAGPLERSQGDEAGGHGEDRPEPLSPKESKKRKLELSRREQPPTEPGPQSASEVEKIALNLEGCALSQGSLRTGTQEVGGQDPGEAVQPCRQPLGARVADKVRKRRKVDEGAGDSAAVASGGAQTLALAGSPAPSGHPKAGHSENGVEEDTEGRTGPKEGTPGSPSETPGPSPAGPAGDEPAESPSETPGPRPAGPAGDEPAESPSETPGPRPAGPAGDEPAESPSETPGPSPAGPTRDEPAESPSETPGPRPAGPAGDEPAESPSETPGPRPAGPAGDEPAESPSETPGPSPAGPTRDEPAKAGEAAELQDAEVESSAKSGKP

[19] = biological target: Delta-1-pyrroline-5-carboxylate synthase (Homo sapiens) (UniProt P54886); assay: Binding affinity to ALDH18A1 in human NCI-H23 cells at 1 uM by mass spectrometry based pull down assay; format: cell-based; outline: as §1
Delta-1-pyrroline-5-carboxylate synthase (Homo sapiens), sequence (P54886 whole entry): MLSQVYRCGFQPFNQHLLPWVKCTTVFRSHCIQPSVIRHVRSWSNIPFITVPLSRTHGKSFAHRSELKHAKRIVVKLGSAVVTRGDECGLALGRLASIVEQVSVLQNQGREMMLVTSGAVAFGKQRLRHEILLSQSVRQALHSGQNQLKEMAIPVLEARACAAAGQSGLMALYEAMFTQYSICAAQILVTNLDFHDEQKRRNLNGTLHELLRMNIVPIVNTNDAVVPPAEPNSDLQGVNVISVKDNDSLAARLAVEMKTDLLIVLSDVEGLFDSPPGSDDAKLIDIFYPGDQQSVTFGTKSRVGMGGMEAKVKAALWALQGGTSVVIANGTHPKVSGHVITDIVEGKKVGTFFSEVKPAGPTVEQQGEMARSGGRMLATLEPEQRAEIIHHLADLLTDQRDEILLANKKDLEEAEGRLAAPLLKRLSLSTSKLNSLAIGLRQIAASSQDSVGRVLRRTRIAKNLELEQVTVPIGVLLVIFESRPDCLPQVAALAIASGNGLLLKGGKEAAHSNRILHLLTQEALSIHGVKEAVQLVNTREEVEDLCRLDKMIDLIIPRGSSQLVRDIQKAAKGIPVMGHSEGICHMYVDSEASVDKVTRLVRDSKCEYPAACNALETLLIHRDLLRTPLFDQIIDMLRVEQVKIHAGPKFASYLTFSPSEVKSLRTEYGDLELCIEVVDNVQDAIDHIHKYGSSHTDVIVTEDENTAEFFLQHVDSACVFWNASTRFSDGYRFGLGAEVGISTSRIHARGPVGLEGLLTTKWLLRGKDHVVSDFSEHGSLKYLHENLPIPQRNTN

[20] = biological target: Histone H2B type 2-F (Homo sapiens) (UniProt Q5QNW6); assay: Binding affinity to HIST2H2BF in human NCI-H23 cells at 1 uM by mass spectrometry based pull down assay; format: cell-based
[21] = biological target: T1, Dual specificity mitogen-activated protein kinase kinase 5 (Homo sapiens) (UniProt Q13163); assay: Binding affinity to MAP2K5 in human NCI-H23 cells at 1 uM by mass spectrometry based pull down assay; format: cell-based
T1 sequence (whole entry): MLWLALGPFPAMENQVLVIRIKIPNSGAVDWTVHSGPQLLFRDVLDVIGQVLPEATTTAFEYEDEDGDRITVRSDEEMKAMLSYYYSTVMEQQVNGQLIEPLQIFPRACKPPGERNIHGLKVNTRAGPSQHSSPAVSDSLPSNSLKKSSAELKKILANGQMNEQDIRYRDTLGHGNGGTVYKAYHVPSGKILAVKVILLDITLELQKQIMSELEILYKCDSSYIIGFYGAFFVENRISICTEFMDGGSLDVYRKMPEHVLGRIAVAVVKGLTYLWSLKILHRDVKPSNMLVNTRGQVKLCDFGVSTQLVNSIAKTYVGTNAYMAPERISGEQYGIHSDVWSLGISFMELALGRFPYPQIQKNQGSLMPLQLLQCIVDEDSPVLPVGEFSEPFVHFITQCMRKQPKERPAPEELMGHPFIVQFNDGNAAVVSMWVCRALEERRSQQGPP

[22] = biological target: Probable ATP-dependent RNA helicase DDX17 (Homo sapiens) (UniProt Q92841); assay: Binding affinity to DDX17 in human NCI-H23 cells at 1 uM by mass spectrometry based pull down assay; format: cell-based
[23] = biological target: MAP/microtubule affinity-regulating kinase 3 (Homo sapiens) (UniProt P27448); assay: Inhibition of MARK3 in human SKCO1 cells at 1 uM after 4 hrs using biotin labeled EVAIKIIDKTQLNPTSLQK probe by mass-spectrometric analysis relative to control; format: cell-based
[24] = biological target: BMP-2-inducible protein kinase (Homo sapiens) (UniProt Q9NSY1); assay: Inhibition of human BIKE (34 to 329 residues) expressed in bacterial expression system assessed as enzyme activity at 1 uM by KINOMEScan assay relative to control; set-up: scale not given: the % may be the effect or the level left
BMP-2-inducible protein kinase (Homo sapiens), sequence (Q9NSY1 whole entry, looked up, the tested form may be a part): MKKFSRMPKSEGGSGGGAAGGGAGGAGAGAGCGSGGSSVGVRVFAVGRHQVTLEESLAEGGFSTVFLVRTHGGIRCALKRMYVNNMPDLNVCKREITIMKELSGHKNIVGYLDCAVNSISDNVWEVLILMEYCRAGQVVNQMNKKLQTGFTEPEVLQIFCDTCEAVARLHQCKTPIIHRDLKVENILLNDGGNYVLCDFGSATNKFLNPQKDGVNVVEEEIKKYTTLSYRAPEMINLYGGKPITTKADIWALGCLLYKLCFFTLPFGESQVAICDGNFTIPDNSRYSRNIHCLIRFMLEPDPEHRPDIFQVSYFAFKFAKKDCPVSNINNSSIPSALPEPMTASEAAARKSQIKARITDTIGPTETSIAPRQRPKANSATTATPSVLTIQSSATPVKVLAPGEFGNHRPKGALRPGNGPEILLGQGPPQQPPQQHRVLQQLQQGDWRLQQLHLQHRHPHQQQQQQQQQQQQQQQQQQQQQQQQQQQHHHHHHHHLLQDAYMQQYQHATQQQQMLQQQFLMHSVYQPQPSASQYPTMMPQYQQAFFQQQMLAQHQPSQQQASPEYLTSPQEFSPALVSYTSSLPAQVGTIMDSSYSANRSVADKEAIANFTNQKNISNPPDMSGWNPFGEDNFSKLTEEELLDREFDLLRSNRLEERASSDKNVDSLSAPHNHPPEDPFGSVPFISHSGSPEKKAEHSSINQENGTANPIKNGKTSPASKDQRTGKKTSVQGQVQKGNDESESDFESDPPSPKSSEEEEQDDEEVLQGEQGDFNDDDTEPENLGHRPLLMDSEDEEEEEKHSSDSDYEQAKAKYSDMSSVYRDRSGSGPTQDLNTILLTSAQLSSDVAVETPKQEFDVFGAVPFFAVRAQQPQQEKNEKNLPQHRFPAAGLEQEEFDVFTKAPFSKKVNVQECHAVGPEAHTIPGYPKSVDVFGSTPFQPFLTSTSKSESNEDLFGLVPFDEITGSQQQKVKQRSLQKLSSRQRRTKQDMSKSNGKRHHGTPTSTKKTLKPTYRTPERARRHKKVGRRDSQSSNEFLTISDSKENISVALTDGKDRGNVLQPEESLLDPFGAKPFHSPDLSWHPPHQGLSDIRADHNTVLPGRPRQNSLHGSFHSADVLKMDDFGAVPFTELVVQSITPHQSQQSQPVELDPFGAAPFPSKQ
Outline: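 In vitro ATP-site competition binding assay (KinomeScan) across a panel of 456 kinases. Compound was tested at 1 and 10 μM. The read-out is the binding inhibition score relative to control.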

[25] = biological target: TGF-beta receptor type-2 (Homo sapiens) (UniProt P37173); assay: Inhibition of human TGFBR2 (218 to 567 residues) expressed in bacterial expression system assessed as enzyme activity at 1 uM by KINOMEScan assay relative to control; set-up: scale not given: the % may be the effect or the level left
TGF-beta receptor type-2 (Homo sapiens), sequence (P37173 whole entry, the tested form may be a part): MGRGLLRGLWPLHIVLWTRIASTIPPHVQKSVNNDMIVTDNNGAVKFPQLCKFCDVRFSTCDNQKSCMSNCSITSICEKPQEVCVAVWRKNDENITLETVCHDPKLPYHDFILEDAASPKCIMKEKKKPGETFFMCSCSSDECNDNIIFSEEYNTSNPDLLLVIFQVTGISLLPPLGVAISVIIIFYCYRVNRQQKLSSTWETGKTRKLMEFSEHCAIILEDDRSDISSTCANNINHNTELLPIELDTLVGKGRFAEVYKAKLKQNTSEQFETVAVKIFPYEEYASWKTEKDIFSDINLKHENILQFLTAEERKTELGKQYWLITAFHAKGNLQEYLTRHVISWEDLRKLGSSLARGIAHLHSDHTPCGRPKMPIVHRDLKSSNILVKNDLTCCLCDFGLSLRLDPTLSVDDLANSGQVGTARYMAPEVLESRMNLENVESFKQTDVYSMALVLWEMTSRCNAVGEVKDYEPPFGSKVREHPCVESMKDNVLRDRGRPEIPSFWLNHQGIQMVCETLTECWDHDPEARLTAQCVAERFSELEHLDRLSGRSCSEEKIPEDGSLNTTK
Outline: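 In vitro ATP-site competition binding assay across a panel of 456 kinases, with compound tested at 1 and 10 μM.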

Activity [1]: Active
Activity [2]: Active
Activity [3]: Active
Activity [4]: Active
Activity [5]: Active
Activity [6]: Active
Activity [7]: Active
Activity [8]: Active
Activity [9]: Active
Activity [10]: Active
Activity [11]: Active
Activity [12]: Active
Activity [13]: Active
Activity [14]: Active
Activity [15]: Active
Activity [16]: Active
Activity [17]: Active
Activity [18]: Active
Activity [19]: Active
Activity [20]: Active
Activity [21]: Active
Activity [22]: Active
SMILES: C=CC(=O)Nc1ccccc1Nc1nc(Nc2ccc(N3CCN(CCOCCOCCOCCNC(=O)CCCC[C@@H]4SC[C@@H]5NC(=O)N[C@@H]54)CC3)cc2)ncc1Cl

SMILES: C=CC(=O)Nc1ccccc1Nc1nc(Nc2ccc(N3CCN(C)CC3)cc2)ncc1Cl
inhibition [23]: 8.6%

SMILES: COc1cc(O)c2c(c1)/C=C/C[C@H](O)[C@H](O)C(=O)/C=C\C[C@H](C)OC2=O
Activity [24]: 68%
Activity [25]: 3.8%

Source: ChEMBL document CHEMBL4118021, “Studies of TAK1-centered polypharmacology with novel covalent TAK1 inhibitors” (Bioorg Med Chem, 2017)
